ChEMBL document CHEMBL1154783, “Study of 1,4-dihydropyridine structural scaffold: discovery of novel sirtuin activators and inhibitors” (2009)
Calls of active or inactive are those of the source. The rule behind the calls is not given here.

How the values were obtained:
C2C12 [1] = assay: Increase in mitochondrial function in mouse C2C12 cells assessed as enhancement of mitochondrial density at 10 to 50 uM after 16 hrs by green FM dye straining-based fluorescence assay; format: functional, cell-based
Procedure, shortened: (§1)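 C2C12 myoblasts (3000 cells/well) treated for 16 h (overnight), with DMSO as control. Cells then stained with MitoTracker Green FM (200 nM) and fluorescence intensity read after subtracting background from unstained wells.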

[2] = target: T1, Peroxisome proliferator-activated receptor gamma coactivator 1-alpha (Homo sapiens) (UniProt Q9UBK2); assay: Stimulation of PGC1-alpha-mediated transcriptional activity of mTFA promoter in mouse C2C12 cells expressing NRF1 site after 16 hrs by luciferase reporter gene assay; format: cell-based
T1 sequence (whole entry): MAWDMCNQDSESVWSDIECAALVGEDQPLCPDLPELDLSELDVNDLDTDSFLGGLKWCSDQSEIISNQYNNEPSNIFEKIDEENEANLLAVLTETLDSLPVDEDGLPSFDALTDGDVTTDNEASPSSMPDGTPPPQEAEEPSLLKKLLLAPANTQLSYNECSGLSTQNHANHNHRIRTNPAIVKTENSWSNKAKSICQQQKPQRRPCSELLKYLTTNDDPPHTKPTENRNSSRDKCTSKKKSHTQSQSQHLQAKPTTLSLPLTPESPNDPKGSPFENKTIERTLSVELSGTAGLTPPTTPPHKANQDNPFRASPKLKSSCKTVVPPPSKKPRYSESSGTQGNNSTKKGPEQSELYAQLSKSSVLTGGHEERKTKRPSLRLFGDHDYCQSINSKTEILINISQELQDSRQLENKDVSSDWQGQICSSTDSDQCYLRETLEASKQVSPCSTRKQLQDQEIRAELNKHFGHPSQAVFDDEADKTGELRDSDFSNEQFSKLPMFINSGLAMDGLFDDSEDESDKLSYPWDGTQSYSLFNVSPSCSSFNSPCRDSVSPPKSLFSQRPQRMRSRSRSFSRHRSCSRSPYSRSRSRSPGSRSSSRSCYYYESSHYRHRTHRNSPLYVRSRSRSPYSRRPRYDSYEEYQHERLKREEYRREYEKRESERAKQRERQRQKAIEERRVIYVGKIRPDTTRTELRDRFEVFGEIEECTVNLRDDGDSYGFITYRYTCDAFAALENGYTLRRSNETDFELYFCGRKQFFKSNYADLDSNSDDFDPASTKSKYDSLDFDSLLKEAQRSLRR
Procedure, shortened: (§2)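 C2C12 myoblasts in DMEM with 10% heat-inactivated FCS were reverse-transfected (Lipofectamine) with a luciferase reporter carrying either the wild-type mTFA promoter or a mutant lacking the NRF1 site. Cells plated at 3000/well and treated for 16 h (overnight). Luciferase activity compared with DMSO-treated cells by Student's t-test.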

C2C12 [3] = assay: Stimulation of transcriptional activity of mTFA promoter in mouse C2C12 cells after 16 hrs by luciferase reporter gene assay; format: functional, cell-based; procedure, shortened: as §2
[4] = target: T2, NAD-dependent protein deacetylase sirtuin-1 (Homo sapiens) (UniProt Q96EB6); assay: Inhibition of human SIRT1 expressed in Escherichia coli at 50 uM after 1 hr by fluorescent biochemical assay
T2 sequence (whole entry): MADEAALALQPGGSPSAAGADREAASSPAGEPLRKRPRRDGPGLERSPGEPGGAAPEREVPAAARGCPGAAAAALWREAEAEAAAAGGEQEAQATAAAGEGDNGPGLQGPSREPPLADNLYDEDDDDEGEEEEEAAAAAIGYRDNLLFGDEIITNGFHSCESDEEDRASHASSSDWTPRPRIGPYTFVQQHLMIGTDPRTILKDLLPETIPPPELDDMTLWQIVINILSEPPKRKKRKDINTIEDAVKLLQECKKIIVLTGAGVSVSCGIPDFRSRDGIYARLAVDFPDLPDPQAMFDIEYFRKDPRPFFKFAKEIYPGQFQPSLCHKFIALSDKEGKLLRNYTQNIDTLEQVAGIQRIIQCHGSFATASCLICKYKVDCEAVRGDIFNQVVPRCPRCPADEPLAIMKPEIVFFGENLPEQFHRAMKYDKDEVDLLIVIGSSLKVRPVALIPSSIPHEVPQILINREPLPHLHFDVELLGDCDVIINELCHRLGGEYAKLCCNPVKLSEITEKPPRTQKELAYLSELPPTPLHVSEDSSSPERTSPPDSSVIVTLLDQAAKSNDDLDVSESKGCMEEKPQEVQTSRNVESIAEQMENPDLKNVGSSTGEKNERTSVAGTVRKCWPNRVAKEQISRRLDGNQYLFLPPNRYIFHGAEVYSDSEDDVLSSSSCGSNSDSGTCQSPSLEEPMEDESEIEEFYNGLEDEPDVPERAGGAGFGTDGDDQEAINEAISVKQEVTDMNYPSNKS
Procedure, shortened: (§3)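 Fluor de Lys two-step assay with human SIRT1 (full length, 747 aa), SIRT2 (389 aa) or SIRT3 catalytic fragment ([…]), all expressed in E. coli. Enzyme was set at 1 U/well for SIRT1 and 5 U/well for SIRT2/SIRT3. Developer was then added for 15 min at 37 °C. Read at ex 355/em 460 nm, triplicates, background-subtracted, with autofluorescence controls for activators.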

[5] = target: T3, NAD-dependent protein deacetylase sirtuin-2 (Homo sapiens) (UniProt Q8IXJ6); assay: Inhibition of human SIRT2 expressed in Escherichia coli at 50 uM after 1 hr by fluorescent biochemical assay; procedure, shortened: as §3
T3 sequence (whole entry): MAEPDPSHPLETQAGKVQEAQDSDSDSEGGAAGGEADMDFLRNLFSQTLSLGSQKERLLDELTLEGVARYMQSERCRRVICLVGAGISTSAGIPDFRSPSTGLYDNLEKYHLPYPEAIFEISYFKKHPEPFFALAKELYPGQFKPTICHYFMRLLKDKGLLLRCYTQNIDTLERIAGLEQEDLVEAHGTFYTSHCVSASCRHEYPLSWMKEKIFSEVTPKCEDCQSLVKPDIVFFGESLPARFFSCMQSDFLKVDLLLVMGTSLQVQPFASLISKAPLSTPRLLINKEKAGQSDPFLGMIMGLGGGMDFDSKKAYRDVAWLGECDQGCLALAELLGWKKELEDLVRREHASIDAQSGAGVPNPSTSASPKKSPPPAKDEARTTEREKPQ

[6] = target: T4, NAD-dependent protein deacetylase sirtuin-3, mitochondrial (Homo sapiens) (UniProt Q9NTG7); assay: Inhibition of human SIRT3 expressed in Escherichia coli at 50 uM after 1 hr by fluorescent biochemical assay; procedure, shortened: as §3
T4 sequence (whole entry): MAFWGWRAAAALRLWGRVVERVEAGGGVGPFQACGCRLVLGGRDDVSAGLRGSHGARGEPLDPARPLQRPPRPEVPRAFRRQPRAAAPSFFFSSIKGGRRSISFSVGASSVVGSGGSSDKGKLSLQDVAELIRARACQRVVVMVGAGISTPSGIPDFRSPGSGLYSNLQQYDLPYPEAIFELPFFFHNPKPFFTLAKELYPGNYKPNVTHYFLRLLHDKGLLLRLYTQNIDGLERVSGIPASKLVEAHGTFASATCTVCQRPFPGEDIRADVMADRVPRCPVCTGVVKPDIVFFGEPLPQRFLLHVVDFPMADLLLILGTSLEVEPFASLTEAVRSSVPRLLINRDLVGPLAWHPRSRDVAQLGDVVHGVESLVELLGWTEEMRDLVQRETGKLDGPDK

[7] = target: T2, NAD-dependent protein deacetylase sirtuin-1 (Homo sapiens); assay: Activation of human SIRT1 expressed in Escherichia coli after 1 hr by fluorescent biochemical assay; procedure, shortened: as §3
[8] = target: T3, NAD-dependent protein deacetylase sirtuin-2 (Homo sapiens); assay: Activation of human SIRT2 expressed in Escherichia coli after 1 hr by fluorescent biochemical assay; procedure, shortened: as §3
[9] = target: T4, NAD-dependent protein deacetylase sirtuin-3, mitochondrial (Homo sapiens); assay: Activation of human SIRT3 expressed in Escherichia coli after 1 hr by fluorescent biochemical assay; procedure, shortened: as §3
U-937 [10] = assay: Cell cycle arrest in human U937 cells assessed as accumulation at G1/S phase at 50 uM after 30 hrs by FACS analysis; format: functional, cell-based
Procedure, shortened: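 U937 cells given 50 μM for 30 h. 2.5 × 10^5 cells lysed in hypotonic buffer (0.1% Triton X-100, 0.1% sodium citrate, 50 μg/mL PI, RNase A) for 30 min in the dark, then DNA content measured by flow cytometry. Done in triplicate.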

MCF7 [11] = assay: Cell cycle arrest in human MCF7 cells assessed as accumulation at G1/S phase at 50 uM after 30 hrs by FACS analysis; format: functional, cell-based
MCF7 [12] = assay: Induction of apoptosis in human MCF7 cells assessed as caspase 3/7 activity at 50 uM after 30 hrs by FACS analysis; format: functional, cell-based
U937 (Homo sapiens) = assay: Induction of granulocyte differentiation in human U937 cells assessed as increase in phycoerythrine-conjugated CD11c expression at 50 uM after 30 hrs by propidium iodide staining-based FACS analysis
U-937 [13] = assay: Induction of apoptosis in human U937 cells assessed as caspase 3/7 activity at 50 uM after 30 hrs by FACS analysis; format: functional
Procedure, shortened: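 U937 cells given 50 μM for 30 h. Apoptosis measured as caspase 3-7 activity by FACS.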

[14] = Inhibition of human MSC senescence assessed as appearance of senescence-associated beta-galactosidase positive cells at 50 uM after 48 hrs by optic microscopy relative to control; format: functional; design: scale not given: the % may be the effect or the level left
Procedure, shortened: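 Primary human MSC cultured 30 days (ninth passage), 3 × 10^5 cells/well, treated at 50 μM for 48 h. Cells fixed in 2% formaldehyde/0.2% glutaraldehyde, then stained overnight at 37 °C in pH 6 citrate/phosphate buffer with ferro/ferricyanide and 1 mg/mL X-Gal. Blue cells counted as % of total, with the control set as 100%.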

[15] = target: T3, NAD-dependent protein deacetylase sirtuin-2 (Homo sapiens); assay: Activation of human SIRT2 expressed in Escherichia coli at 1 to 50 uM after 1 hr by fluorescent biochemical assay; procedure, shortened: as §3
C2C12 [16] = assay: Increase in mitochondrial function in mouse C2C12 cells assessed as enhancement of mitochondrial density at 50 uM after 16 hrs by green FM dye straining-based fluorescence assay; format: functional, cell-based; procedure, shortened: as §1
U-937 [17] = assay: Induction of granulocyte differentiation in human U937 cells assessed as increase in phycoerythrine-conjugated CD11c expression at 50 uM after 30 hrs by propidium iodide staining-based FACS analysis; format: functional
Procedure, shortened: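 U937 cells given 50 μM for 30 h, then stained with CD11c-PE (or PE-mouse IgG1 control) for 30 min at 4 °C in the dark. Cells were resuspended in PBS with PI (0.25 μg/mL) and analyzed by FACS, with PI-positive cells excluded. Readout: CD11c+/PI− cells.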

MCF7 [18] = assay: Induction of granulocyte differentiation in human MCF7 cells assessed as increase in phycoerythrine-conjugated CD11c expression at 50 uM after 30 hrs by propidium iodide staining-based FACS analysis; format: functional, cell-based

| Structure (SMILES) | inhibition [4] | inhibition [5] | Activity [6] | Activity [7] | EC150 [9] [µM] | Activity (U-937 [10]) | Activity (MCF7 [11]) | Activity (MCF7 [12]) | Activity (U937 (Homo sapiens)) | Activity (U-937 [13]) [%] | Activity [14] [%] | further results |
| --- | --- | --- | --- | --- | --- | --- | --- | --- | --- | --- | --- | --- |
| CCOC(=O)C1=CN(Cc2ccccc2)C=C(C(=O)OCC)C1c1ccccc1 | inactive | inactive | inactive | Dose-dependent effect | 50 | Active | inactive | inactive | inactive |  |  | Activity (C2C12 [1]): Active; Activity [2]: Dose-dependent effect; Activity (C2C12 [3]): inactive; EC150 [7]: 1 µM; EC150 [8]: 25 µM |
| CCOC(=O)C1=CN(C2CC2)C=C(C(=O)OCC)C1c1ccccc1 |  | 53.7% |  |  |  |  | inactive | inactive | inactive | 3 |  |  |
| NC(=O)C1=CN(c2ccccc2)C=C(C(N)=O)C1c1ccccc1 | 89.1% |  |  |  |  |  |  |  |  |  |  |  |
| CCOC(=O)C1=CN(c2ccccc2)C=C(C(=O)OCC)C1c1ccccc1 | 63.6% | 51.3% |  |  |  |  | inactive | inactive | inactive | 3 |  |  |
| NC(=O)C1=CN(Cc2ccccc2)C=C(C(N)=O)C1c1ccccc1 | inactive | inactive | inactive | Dose-dependent effect | > 50 | Active | inactive | inactive | inactive |  | 65 | Activity [15]: inactive |
| O=C(O)C1=CN(c2ccccc2)C=C(C(=O)O)C1c1ccccc1 | 86.6% |  |  |  |  |  |  |  |  |  |  |  |
| Oc1ccc(/C=C/c2cc(O)cc(O)c2)cc1 [RESVERATROL] |  |  |  |  |  |  |  |  |  |  | 50 | Activity (C2C12 [16]): Active |
| CCOC(=O)C1=CN(CCc2ccccc2)C=C(C(=O)OCC)C1c1ccccc1 | 76.6% | 49.6% |  |  |  |  | inactive | inactive |  | 3 |  | Activity (U-937 [17]): 12.3%; Activity (MCF7 [18]): inactive |
| O=C(O)C1=CN(Cc2ccccc2)C=C(C(=O)O)C1c1ccccc1 | inactive | inactive | inactive | Dose-dependent effect | 50 | Active | inactive | inactive | inactive |  | 70 | EC150 [7]: 1 µM; EC150 [8]: 15 µM |
